tim10-1 inh = tim10-1 yeast growth inhibition; S. cerevisiae tim10-1 ts strain growth, BacTiter-Glo, 24 h; inhibition, % at 20 µM; 330,000 tested, 2.2% active; AID 463190;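 active means inhibition of at least 40%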;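 further: mutant grown at 25 °C; 0% = DMSO wells with yeast and 100% = wells holding no yeast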
TIM10 inh = inhibits growth of TIM10 yeast strain | S. cerevisiae TIM10 strain growth, BacTiter-Glo luminescence, 24 h | inhibition, % at 10 µM | 330,000 tested, 1.4% active;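 active means inhibition of 40% or more at the single tested concentration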;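 further: wild-type TIM10 isogenic control strain grown at permissive 25 °C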
UPR XBP1 act = activators of adaptive arm of unfolded protein response (XBP1). activation, % at 20 µM. 330,000 tested, 0.33% active. CHO-XBP1 luciferase reporter, IRE1-XBP1 UPR activation, luminescence; percent of tunicamycin response, DMSO as zero;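 active means versus positive control, 20 µM dose yields 30% or more activation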;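 further: 100% = tunicamycin at 10 µg/mL and 0% = DMSO only wells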
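Test system: CHO-XBP1 luciferase reporter cells | Buffer or medium: Serum-containing F12 medium, 10% FBS | Schedule: 6 h compound exposure at 37 °C, 5% CO2 | Detection: Steady-Glo luciferase glow luminescence, 10 min after reagent addition | Read-out basis: Activation, % of tunicamycin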
tim23-1 inh = growth inhibitors of tim23-1 mutant yeast | S. cerevisiae tim23-1 growth, BacTiter-Glo luminescence, 24 h | AID 463212 | 330,000 tested, 1.3% active | inhibition, % at 20 µM;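 active means growth inhibition of the mutant yeast at or above 50%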;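 further: temperature-sensitive mutant grown at 25 °C; plate controls were DMSO-treated mutant yeast for no effect and medium wells lacking yeast for full effect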
CHOP UPR activ = activators of apoptotic arm of unfolded protein response (CHOP); AID 449763; 330,000 tested, 0.34% active; CHO-CHOP luciferase reporter, UPR activation, luminescence; percent of tunicamycin response over DMSO baseline; activation, % at 10 µM;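 active means at 10 µM dose, activation of 40% or more, normalized to positive control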;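 further: 100% = tunicamycin at 10 µg/mL and 0% = DMSO alone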
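System: CHO-CHOP luciferase reporter cell line | Buffer or medium: F12 medium containing 10% fetal bovine serum | Doses: One dose, 10 µM in 0.5% DMSO | Times: 6 h compound exposure at 37 °C after overnight seeding | Signal: Luciferase luminescence | Read-out: % activation vs tunicamycin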
tim10-1 confirm = confirmation of tim10-1 mutant yeast growth inhibitors; shares compounds with tim10-1 inh; 7,400 tested, 56% active; S. cerevisiae tim10-1 ts strain growth, BacTiter-Glo, 24 h; inhibition, % at 20 µM; AID 463213;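 active means inhibition of yeast growth at or above a set limit in either of two repeat tests at 20 µM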;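 further: tim10-1 mutant grown at permissive 25 °C to find synthetic lethal compounds; 0% = DMSO yeast wells and 100% = medium wells without yeast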
TIM10 conf = confirmation of TIM10 yeast growth inhibitors. shares compounds with TIM10 inh. S. cerevisiae tim10 strain growth, BacTiter-Glo luminescence, 24 h. inhibition, % at 10 µM. 4,600 tested, 63% active;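 active means inhibition of yeast growth at or above a set limit in either of two replicates at 10 µM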;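 further: this counterscreen used the strain with wild-type TIM10; 0% = yeast with DMSO and 100% = medium wells lacking yeast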
* hit, by the source's call; . = no result given. An excerpt weighted towards active compounds, which were near 3.9% of everything screened.

SMILES	tim10-1 inh	TIM10 inh	UPR XBP1 act	tim23-1 inh	CHOP UPR activ	tim10-1 confirm	TIM10 conf
COC(=O)c1ccc(Cn2nc([N+](=O)[O-])c(Br)c2C)cc1	16.7	-4.7	2.9	18.1	2.1	.	.
Cc1sc2ncnc(Oc3ccc(-n4ccnc4)cc3)c2c1C	52.4*	69.0*	-3.0	46.4	2.4	53.0*	-5.5
CC(=O)c1cccc(NC(=O)c2cc(Cl)sc2Cl)c1	42.5*	23.1	3.2	25.4	3.4	19.8	.
CC(C)N1CCC2(CC1)N=C(c1ccc3c(c1)OCO3)CC(c1cc(Cl)ccc1O)N2 (stereo not drawn)	52.6*	50.6*	16.7	41.8	7.2	45.0*	50.8*
Cc1sc(NC(=O)c2ccco2)c(C(c2cccnc2)N2CCN(CCO)CC2)c1C (stereo not drawn)	-13.6	-7.0	1.2	12.7	1.7	.	.
COc1cccc(N2C(C(C)=O)=NN(c3ccccc3)C2c2ccc(N3CCOCC3)cc2)c1 (stereo not drawn)	47.9*	42.2*	0.1	30.1	0.1	31.7*	-10.2
O=c1c2cc(F)ccc2sn1-c1ccccc1	45.5*	47.3*	-4.9	37.6	10.4	55.7*	76.8*
Cc1ccc(-n2sc3ccccc3c2=O)cc1S(=O)(=O)N1CCCCC1	87.2*	57.1*	-3.4	17.4	6.0	89.0*	75.8*
COc1ccc(OC)c2sc(N3CCN(C(=O)c4ccc5ncsc5c4)CC3)nc12	50.3*	20.9	-1.5	29.1	-1.9	21.4	.
Cc1ccc(S(=O)(=O)CCC(=O)c2ccc(O)cc2O)cc1	54.4*	55.4*	-5.4	48.1	12.0	47.1*	49.8*
CCC/C(C)=N/NC(=O)c1ccccc1O	4.5	4.3	1.1	0.8	4.9	.	.
Cc1ccc(SCC(=O)OCC(=O)NC(C)c2ccc(F)cc2)cc1 (stereo not drawn)	4.5	3.8	0.1	4.8	2.1	.	.
COc1ccc(NC(=O)c2cc(N3C(=O)C4C5CCC(C5)C4C3=O)ccc2Cl)c(OC)c1 (stereo not drawn)	15.5	3.3	-4.7	15.9	-0.4	.	.
O=C(CN1CCC(C(=O)c2ccc3c(c2)OCCO3)CC1)Nc1ccccc1F	25.6	-5.2	-3.4	26.3	-0.1	.	.
c1ccc(Nc2cc(-c3ccccc3)nc3ncnn23)cc1	48.0*	56.7*	0.6	34.6	1.2	42.7*	48.3*
Cc1ccc(CNC(=O)C(=O)NCC2OCCN2S(=O)(=O)c2ccc(Cl)cc2)cc1 (stereo not drawn)	12.1	5.4	-5.0	22.2	-2.1	.	.
COC(=O)/C(=C\c1ccc([N+](=O)[O-])o1)NC(=O)c1ccccc1	45.0*	43.6*	-1.9	6.3	1.6	40.1*	31.8*
CCCN(CCC)C1=N/C(=C\c2ccco2)C(=O)N1c1ccccc1	34.7	15.5	2.8	47.9	-2.8	.	.
COc1ccc2nc(N3CCN(C(=O)c4ccc5ncsc5c4)CC3)sc2c1	17.9	1.2	-2.7	8.7	-0.9	.	.
CN(C)/C=C1/OC(=O)C(C#N)=C1c1ccc(Cl)cc1	8.6	-1.4	0.5	5.1	0.2	.	.
COc1ccc(N2CCN(C(=O)Nc3cccc(C(F)(F)F)c3)CC2)cc1	54.6*	49.0*	-4.3	-7.8	-0.7	40.6*	21.4
CCCN(Cc1nnc(-c2ccccc2Cl)o1)C(=O)c1oc2ccccc2c1C	17.2	9.2	-3.5	18.2	-0.8	.	.
CN(C)Cc1nc2c(c(=O)[nH]1)C1(CCCCC1)Cc1ccccc1-2	48.9*	44.4*	-2.3	21.9	-0.4	38.3*	38.3*
C=C(C)C1Cc2c(C)nn(-c3nc(C)cc(C)n3)c2C1 (stereo not drawn)	42.4*	10.8	-2.4	24.3	8.1	23.0	.
COc1ccc(-c2cc(-c3ccccc3)n3ncnc3n2)cc1	49.4*	30.9	-0.2	31.5	0.3	22.0	.
COc1ccc(/C=N/Nc2nc(-c3cccnc3)nc3ccccc23)cc1OC	25.9	17.3	17.3	42.1	6.0	.	.
